About 2,800 (0.9%) of roughly 310,000 compounds were called active.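 Rule for the calls: active = B-score of the integrated calcium signal more than 4 SD below the library mean, with starting fluorescence not abnormally high; inactive = the rest.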 The list comes from a sample in which actives are over-represented; it also holds similar structures and randomly drawn compounds.

The test is described as follows: enhancers of RGS4 function in calcium signaling – cell-based, HEK293 M3R inducible RGS4, calcium flux, primary screen (AID 463111).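 For B-score: negative B-score means reduced calcium response which marks RGS4 activation or potentiation.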 To be noted: HEK293 M3R/inducible RGS4, carbachol calcium flux Fluo4, at 10 µM; hits give low values. The procedure, abridged: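 test system = HEK293 cells with stable M3R and inducible RGS4 | schedule = recording 10 s baseline at 1 Hz, 100 s post-agonist | technique = Fluo4-AM (2 µM) calcium-flux fluorescence, kinetic read | measure = Agonist-evoked peak-minus-minimum fluorescence over baseline, integrated ratio, B score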
Background: A change in cytosolic calcium serves as a functional read-out for many receptors and channels.
`CCS(=O)(=O)Nc1ccc(C2=NN(C(C)=O)C(c3cccs3)C2)cc1` (stereo unspecified): the B-score entry is “inactive”.

Take `COc1ccc(/C=C(/NC(=O)c2ccc(C)cc2)c2nc3ccccc3[nH]2)cc1OC`: the B-score result was “inactive”.

Take `CCCCCC(O)(CCN1CCCCC1)c1ccccc1` (stereo unspecified): the B-score is -9.9 (active).

In the case of `Cc1ccc(OCCCCN2CCCCC2)c(Br)c1`, the B-score is -7.76 (active).

With `COc1cccc(CNC(=O)CCC2CCCN(C(=O)c3ccc(F)c(Cl)c3)C2)c1` (stereo unspecified), the B-score result is “inactive”.

`COc1cccc(N(CC(=O)NC2CCCC2)C(=O)CCCC(=O)Nc2ccccn2)c1`: the B-score entry was “inactive”.

Turning to `O=C(CCC1CCN(C(=O)c2cccc(Cl)c2F)CC1)Nc1ccccc1`, the B-score entry is “inactive”.

Take `COC(=O)c1ccc(COc2ccc(/C=C/C(=O)c3ccc(OC)c(CSCC(=O)O)c3)cc2OC)cc1`: the B-score entry was “inactive”.

With `CC(C)N1C(=O)N(c2ccccc2)C(C)(O)CC1(C)C` (stereo unspecified), the B-score result was “inactive”.

Turning to `CSc1ccc(NC(=O)/C=C/C(=O)O)cc1`, the B-score entry was “inactive”.

As to `Cc1ccccc1-c1nc(CS(=O)(=O)CC(=O)NC(C)c2ccccc2)c(C)o1` (stereo unspecified), the B-score entry is “inactive”.

In the case of `COc1ccc(N2CCN(S(=O)(=O)c3ccc4c(c3)N(C(C)=O)CCO4)CC2)cc1`, the B-score result is “inactive”.

Turning to `COc1ccc(C(=O)NC(=S)Nc2ccccc2N2CCN(S(C)(=O)=O)CC2)cc1OC`, the B-score entry was “inactive”.

For `Cc1cccc(NS(=O)(=O)c2ccc(C(=O)NCC(C)(C)N3CCOCC3)cc2)c1C`, the B-score entry is “inactive”.

`Cc1ccc(NS(=O)(=O)c2c(C)[nH]c(C)c2C(=O)N2CCCCC2)c(C)c1`: the B-score result is “inactive”.

For the compound `O=C(N/N=C/c1cccc(O)c1)c1cc2c(ccc3ccccc32)o1`, the B-score result is “inactive”.

With `CCOC(=O)C1(Cc2ccccc2C)CCCN(C(=O)c2ccc(COC)o2)C1` (stereo unspecified), the B-score result was “inactive”.

As to `CCc1ccc(N2CC(O)=C(c3nc4ccccc4c(=O)[nH]3)C2=N)cc1`, the B-score entry is “inactive”.

Take `CN1CCN(CCCNC(=O)c2ccc(/C=C3\Oc4ccccc4N(Cc4ccc(Cl)cc4)C3=O)cc2)CC1`: the B-score was -7.39 (active).

For `O=C(Nc1ccccc1C(=O)Nc1ccncc1)c1ccc([N+](=O)[O-])cc1`, the B-score entry is “inactive”.

For `CCOC(=O)N1CCN(C(=O)c2ccc(S(=O)(=O)Nc3cccc(C(F)(F)F)c3)cc2)CC1`, the B-score entry is “inactive”.

With `Cc1cc2c(cc1S(=O)(=O)CCC(=O)NCc1ccccc1)OCC(=O)N2`, the B-score result is “inactive”.

For the compound `Cc1ccccc1-n1nc(SCC(=O)O)sc1=S`, the B-score result was “inactive”.

As for `Cc1c(NC(=O)Nc2cccc([N+](=O)[O-])c2)c(=O)n(-c2ccccc2)n1C`, the B-score result was “inactive”.

Turning to `COc1cc(SC#N)ccc1N=Cc1c(C)[nH]n(-c2ccc(C)cc2)c1=O`, the B-score entry is “inactive”.

For the compound `CCOc1ccc(C(CC(=O)O)NC(=O)Cc2ccccc2)cc1OC` (stereo unspecified), the B-score result was “inactive”.

Regarding `Cc1ccc(-c2nc(-c3cccnc3)sc2CC(=O)Nc2ccc(C)c(Cl)c2)cc1`, the B-score result is “inactive”.

Turning to `COc1cccc(C(=O)N/N=C(\C)c2cccc(NC(=O)c3ccc(F)cc3)c2)c1OC`, the B-score was -7.56 (active).

In the case of `O=C(Nc1ccccc1C(=O)N1CCOCC1)C1CCC(=O)N1C1CCCC1` (stereo unspecified), the B-score result was “inactive”.

For `COC(=O)c1ccc(CN2CCC(CO)(Cc3ccc(OC)cc3)CC2)cc1`, the B-score was -8.7 (active).

Consider `NC1=NC(c2ccc([N+](=O)[O-])cc2)N(c2ccc(F)cc2)C(N)=N1` (stereo unspecified), for which the B-score result was “inactive”.

Take `CCc1ccc(OCC(=O)N(Cc2ccccc2)C2CCS(=O)(=O)C2)cc1` (stereo unspecified): the B-score entry was “inactive”.

As for `Cc1ccc(NC(=O)c2sccc2C)cc1[N+](=O)[O-]`, the B-score result is “inactive”.

With `COc1ccccc1CNC(=O)C1CCN(C(=O)[C@@H]2Cc3ccccc3CN2)CC1`, the B-score result is “inactive”.

Consider `COc1cccc(C(=O)N2CCCC(CCC(=O)NCc3ccc(F)c(F)c3)C2)c1` (stereo unspecified), for which the B-score result is “inactive”.

On to `CCOC(=O)C1=C(NC(=S)NC(=O)c2ccccc2)c2ccccc2CC1(C)C`, for which the B-score was -9.14 (active).

With `COc1ccc(/C=C/C(=O)c2ccc(NS(=O)(=O)c3ccc(C)cc3)cc2)cc1O`, the B-score result was “inactive”.

In the case of `Cc1cc(/C=C2/C(=N)N3C(=NC2=O)SN=C3S(C)(=O)=O)c(C)n1-c1ccccc1`, the B-score result is “inactive”.

With `CC(C)c1ccc(NC(=O)Cn2ncc3ccccc32)cc1`, the B-score result is “inactive”.

For `Cc1cc(C)c(NC(=O)C[N+](C)(C)CC(O)COc2cccc3ccccc23)c(C)c1` (stereo unspecified), the B-score result was “inactive”.

Regarding `CCC1=Nc2cc(C(=O)NCCN3CCCC3)ccc2Sc2ccc(C)cc21`, the B-score result is “inactive”.

Consider `O=C(NCCc1c[nH]c2ccccc12)c1cc2ccccc2oc1=O`, for which the B-score result was “inactive”.

As to `CCOC(=O)c1c(NC(=O)C2CC=CCC2C(=O)O)sc(C)c1CC` (stereo unspecified), the B-score entry is “inactive”.

In the case of `CCOc1ccc(NC(=O)C(C)N2C(=O)c3ccccc3C2=O)cc1` (stereo unspecified), the B-score entry was “inactive”.

For `C[N+](C)(C)CCNC(=O)c1cc[n+](Cc2ccccc2)c(/C=N/O)c1`, the B-score entry was “inactive”.

On to `COc1ccc(C(C(O)C(=O)c2c[nH]c3ccccc23)N2CCN(c3ccccc3)CC2)cc1` (stereo unspecified), for which the B-score result was “inactive”.

On to `CN(C)CCOc1ccc(Cl)cc1C(C)(C)C`, for which the B-score is -7.65 (active).

In the case of `CN(C)CCOC(=O)C(c1ccccc1)C1(O)CCCC1` (stereo unspecified), the B-score entry is “inactive”.

`C#CC(CCN1CCCCC1)(OC)c1ccccc1` (stereo unspecified): the B-score was -8.27 (active).

Turning to `COc1cccc2sc(N(CCCN(C)C)C(=O)C(c3ccccc3)c3ccccc3)nc12`, the B-score result is “inactive”.

Consider `O=C(NC1(C(F)(F)F)NC(=O)N(Cc2cccnc2)C1=O)c1ccccc1Cl` (stereo unspecified), for which the B-score result was “inactive”.

Take `Cc1nc(N2CCN(c3ccccn3)CC2)c2c(C)c(C(=O)Nc3ccc(F)cc3)sc2n1`: the B-score is -9.74 (active).

With `CN(C(=O)CN1C(=O)CCSc2ccc(S(=O)(=O)N3CCCC3)cc21)c1ccccc1`, the B-score result is “inactive”.

In the case of `CCCCC(=O)NNC(=S)NC(=O)C(c1ccccc1)c1ccccc1`, the B-score is -9.53 (active).

For `COc1ccc(NC(=O)c2sc3nc(C)nc(N4CCN(c5ccccn5)CC4)c3c2C)c(OC)c1`, the B-score entry was “inactive”.

For `COc1cc(NS(=O)(=O)c2ccc(NC(=O)CN3C(=O)c4ccccc4C3=O)cc2)ncn1`, the B-score result is “inactive”.

With `Cn1nnnc1SCC(=O)Nc1nc2ccccc2s1`, the B-score is -7.23 (active).

With `Cn1c2ccccc2c2c(C(=O)N3CCN(c4ccc(F)cc4)CC3)cn(C3CCCC3)c(=O)c21`, the B-score was -7.18 (active).

In the case of `COc1ccc(NC(=O)c2cc3nc(-c4ccccc4)cc(C)n3n2)cc1OC`, the B-score result was “inactive”.

As for `CC(C)CN(C(=O)Cn1c(=O)cnc2ccccc21)C1CCS(=O)(=O)C1` (stereo unspecified), the B-score entry is “inactive”.

For `COc1cccc(NC(=O)N2C3CCCC2CC(NC(C)=O)C3)c1` (stereo unspecified), the B-score entry was “inactive”.

With `FC(F)(F)c1cnc(Oc2ccccc2-c2nnc(-c3ccc(Cl)cc3)o2)c(Cl)c1`, the B-score entry is “inactive”.

On to `CSc1nnnn1-c1c(C)cc(C)cc1C`, for which the B-score result is “inactive”.

Take `CC1=C(C(=O)N(C)C)C(c2ccccc2OC(F)F)NC(=O)N1` (stereo unspecified): the B-score result is “inactive”.

Turning to `O=C(Oc1ccc(-c2nnco2)cc1)c1ccc(F)c(S(=O)(=O)N2CCOCC2)c1`, the B-score is -7.43 (active).

For `Cc1ccc(OS(=O)(=O)c2ccc(-c3csc(C)n3)s2)c(C)c1`, the B-score was -9.64 (active).

As to `CCOC(=O)CNC(=O)N1c2ccccc2Sc2ccccc21`, the B-score result is “inactive”.

As for `CN(C)C(CNC(=O)c1ccc(S(=O)(=O)NCc2ccco2)cc1)c1ccccc1` (stereo unspecified), the B-score entry is “inactive”.

On to `COc1ccc(N2CCN(C(=O)C3CCN(C(=O)c4ccccc4Cl)CC3)CC2)cc1`, for which the B-score entry is “inactive”.

On to `COc1cccc(NC(=O)CN2CCN(c3nc(-c4cccc(OC)c4)cs3)CC2)c1`, for which the B-score entry was “inactive”.

Regarding `CCC(c1nnnn1C1CCCC1)N1CCN(C(=O)c2ccco2)CC1` (stereo unspecified), the B-score result is “inactive”.

Take `C=CS(=O)c1sc(Cl)c(N2CCOCC2)c1[N+](=O)[O-]` (stereo unspecified): the B-score result was “inactive”.

For the compound `N/C(Cc1ccc([N+](=O)[O-])cc1)=N\OC(=O)C1CCCCC1`, the B-score result is “inactive”.

`CC(=O)C1C(c2ccc(Cl)cc2)c2c(n[nH]c2C)CC1(C)O` (stereo unspecified): the B-score entry was “inactive”.

For `CCSc1nc(=S)n(CC)c(C)c1C(C)=O`, the B-score entry was “inactive”.

Regarding `CC(C)=CCCC(C)CN1CCC(n2nccc2NC(=O)c2ccccc2)CC1` (stereo unspecified), the B-score result was “inactive”.

With `Cc1ccc(-n2[nH]c(C)c(/C=N/N3C(=O)c4cccc5cccc(c45)C3=O)c2=O)cc1`, the B-score was -9.28 (active).

With `CC(C)(C)NCCCOc1ccc(Cl)cc1C(C)(C)C`, the B-score result is “inactive”.

For `FC(F)(F)c1cccc(NC(=S)Nc2cccc(Cl)c2)c1`, the B-score entry is “inactive”.

As to `CCCOc1ccc(C(=O)CCC(=O)OC(C)C(=O)Nc2ccc(NC(C)=O)cc2)cc1` (stereo unspecified), the B-score result was “inactive”.

As for `CCCCCCCCCCOC(=O)Cn1c(COc2cccc(OC)c2)[n+](C)c2ccccc21`, the B-score result was “inactive”.

Consider `O=C(c1ccc(F)c(S(=O)(=O)N2CCOCC2)c1)N(CCc1ccccc1)Cc1ccccc1`, for which the B-score entry is “inactive”.

On to `CCOC(=O)c1c(-c2ccccc2)csc1NC(=S)NC(=O)c1ccccc1`, for which the B-score entry is “inactive”.

As for `COc1ccccc1C(=O)N/C(=C/c1ccc2c(c1)OCO2)C(=O)Nc1cccc(C(=O)O)c1`, the B-score entry was “inactive”.

In the case of `Cc1cccc(-c2nc(Nc3ccc(O)cc3)c3ccccc3n2)c1`, the B-score is -8.56 (active).

In the case of `CCCCCCCC(=O)NC(Nc1ccccc1OC)C(Cl)(Cl)Cl` (stereo unspecified), the B-score was -8.57 (active).

For the compound `COc1cccc(CNc2nc3nc4c(c(=O)n3[nH]2)CCC4)c1`, the B-score entry is “inactive”.

In the case of `COC(=O)c1cc2nc(-c3ccccc3)cc(C(F)(F)F)n2n1`, the B-score entry was “inactive”.

`COc1ccccc1N1CCN(c2ncnc3sc(C)c(-c4ccccc4)c23)CC1`: the B-score entry was “inactive”.

As for `CC1=CCC2C(=O)N(c3cccc(C(=O)NC(C)c4ccccc4)c3)C(=O)C2C1` (stereo unspecified), the B-score result was “inactive”.

For the compound `Clc1ccc(-c2ncc3ccccn23)c(Cl)c1`, the B-score entry was “inactive”.

Regarding `Cc1c(NS(=O)(=O)c2ccc(NC3CCCC3)c([N+](=O)[O-])c2)c(=O)n(-c2ccccc2)n1C`, the B-score result is “inactive”.

Take `COc1ccc(-c2nn(-c3ccccc3)cc2/C=C2/SC(=S)N(CCCC(=O)O)C2=O)c(C)c1`: the B-score result was “inactive”.

With `Cc1cccc(-c2nc3ccc(C(=O)NCCN4CCN(C)CC4)cc3nc2-c2cccc(C)c2)c1`, the B-score is -8.03 (active).

With `COc1cccc(-c2cc3nc4c(c(N5CCC6(CC5)OCCO6)n3n2)CCCC4)c1`, the B-score is -7.88 (active).

Take `Cc1cc(C)c2nc(-c3ccco3)cc(C(=O)O)c2c1`: the B-score entry was “inactive”.

Take `O=c1cc(CO)oc(C(Nc2cccc([N+](=O)[O-])c2)c2ccccn2)c1O` (stereo unspecified): the B-score result is “inactive”.

For the compound `COc1cccc(OC)c1C(=O)OCC(=O)/C(C#N)=C(\C)N`, the B-score entry is “inactive”.

In the case of `OC1CCCN(c2ncnc3c2nnn3Cc2c(F)cccc2Cl)C1` (stereo unspecified), the B-score entry is “inactive”.

Consider `CC(=O)c1ccc(OCC(O)CN2CCN(S(=O)(=O)c3cccc(Br)c3)CC2)cc1` (stereo unspecified), for which the B-score result was “inactive”.

Turning to `NC(=O)Nc1ccccc1C(=O)NCCc1ccccc1`, the B-score entry was “inactive”.

The record behind these values is PubChem BioAssay AID463111 (Johns Hopkins Ion Channel Center, 2010).
